Sampled rows, rich in hits. Any-hit rate of the full collection: about 2.2%.
FLuc inh counter – counter-screen for luciferase assay inhibitors: firefly luciferase inhibition; P08659; ATPLite firefly luciferase biochemical luminescence, 10 min; inhibition, % at 10 µM; hit rate 1.5% among 200,000; AID 1006;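 active means inhibition above about 50% when tested at 10 µM, limit read from the data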
Target sequence (P08659 whole entry, looked up): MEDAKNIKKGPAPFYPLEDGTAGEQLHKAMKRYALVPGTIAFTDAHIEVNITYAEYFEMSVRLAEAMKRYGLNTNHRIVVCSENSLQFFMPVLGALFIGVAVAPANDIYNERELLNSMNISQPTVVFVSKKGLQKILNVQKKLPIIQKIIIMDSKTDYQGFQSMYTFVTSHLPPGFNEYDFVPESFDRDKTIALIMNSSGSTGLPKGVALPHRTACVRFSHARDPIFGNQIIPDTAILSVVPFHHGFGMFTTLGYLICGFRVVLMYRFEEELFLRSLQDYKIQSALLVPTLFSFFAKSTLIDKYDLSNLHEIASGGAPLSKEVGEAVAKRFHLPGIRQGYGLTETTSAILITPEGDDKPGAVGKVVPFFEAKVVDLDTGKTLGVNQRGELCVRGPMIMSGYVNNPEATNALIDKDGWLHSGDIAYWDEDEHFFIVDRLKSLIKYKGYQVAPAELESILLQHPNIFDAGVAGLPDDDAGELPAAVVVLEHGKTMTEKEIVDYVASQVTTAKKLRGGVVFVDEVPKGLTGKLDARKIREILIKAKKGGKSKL
PPC-1+TRAIL kill – kills PPC-1 cancer cells in the presence of TRAIL; PPC-1 cells + TRAIL, ATPLite viability luminescence; cell killing (% activity), % at 4 µM or 5 µM; hit rate 0.41% among 220,000; AID 1443;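 active means cell killing above 50% in the first pass at 4 µM, then a duplicate retest at 5 µM averaging 50% or more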;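 further: plate controls were cells with TRAIL plus DMSO for no effect and medium-only wells lacking cells for full effect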
APP 5'UTR act – APP 5'UTR luciferase reporter activation. SH-SY5Y APP 5'UTR luciferase reporter, luminescence; zero percent = DMSO vehicle wells. activation, % at 2 µM. hit rate 1% among 190,000;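 active means activation above a set limit, based on mean plus 3 SD of controls, cut at about 140% in these data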
FLuc act counter – firefly luciferase counter-screen for stimulation assays. P08659. ATPlite luciferase biochemical, luminescence, 10 min; 0 = ATP-free wells, 1 = DMSO control. activation factor at 10 µM. 200,000 tested, under 10 active. AID 1027;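 active means luciferase activation factor, scaled between plate controls, of at least 2 with compound at 10 µM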
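System: cell-free luciferase reagent; medium: PBS as buffer for the ATP substrate; doses: test compounds dosed from 2 mM stocks in 100% DMSO; incubation: 10 min, room temperature; measured by: luminescence from luciferase reaction; read-out: luciferase activation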
C8 TRAIL sens – caspase-8 TRAIL sensitization | NB7+C8 cells + TRAIL, ATPlite viability luminescence | inhibition (viability loss, TRAIL sensitization), % at 10 µM | hit rate 1% among 360,000 | AID 624354;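 active means compounds causing at least 50% loss of cell viability in the single-dose screen, relative to plate controls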
NF-kB expr up – raises NF-kB expression in human neuronal cells; NF-kB reporter expression; active compounds read high; fold change at 12.5 µM; hit rate 1.6% among 190,000; in the data active means fold change above about 3.3
The depositor's hits bear a star; . = not tested or not shown.

SMILES | FLuc inh counter | PPC-1+TRAIL kill | APP 5'UTR act | FLuc act counter | C8 TRAIL sens | NF-kB expr up
CCc1ccc(NC(=O)c2noc3c2CCCCC3)cc1 | 9.9 | 6.4 | 201.5* | 0.9 | 20.2 | 4.48*
O=C(O)Cc1csc(Nc2cccc(Cl)c2)n1 | -3.4 | 19.1 | 9.2 | 1 | 0.5 | 1.25
COc1ccc(C(C(=O)Nc2ccc(F)cc2)N2CCN(C(=O)c3ccco3)CC2)cc1 (centres undefined) | . | . | . | . | 0.9 | .
COc1cc(/C=N/NC(=O)c2cc(-c3cccn3C)n[nH]2)cc(OC)c1OC | -1.1 | -13.2 | -11.2 | 1 | 21.4 | 0.53
c1ccc(OCCSc2nnnn2-c2ccccc2)cc1 | 16.5 | 25.5 | 170.5* | 0.8 | 4.6 | 6.5*
COc1cccc(CN2CCC2(C)C(=O)Nc2cccc(Oc3ccccc3)c2)c1F (centres undefined) | . | . | . | . | 5.6 | .
O=CN1CCN(C(=O)c2ccc(-c3nc4ccccc4s3)s2)CC1 | 45.7 | 24.6 | 90.4 | 0.5 | 23.6 | 3.8*
Cc1cc(/C=N/NC(N)=S)c(C)n1-c1ccc(Cl)c(Cl)c1 | -4.1 | 37.9 | -5.7 | 1 | 2.8 | 7.81*
O=C(NCC1CCCO1)c1cc(-c2ccccc2)on1 (centres undefined) | 3.8 | 6.6 | 32.8 | 1 | 1.6 | 7.79*
O=C(Nc1ccccn1)c1ccc([N+](=O)[O-])o1 | -5.8 | 4.8 | -27.2 | 1.1 | 16.8 | 4.31*
Cc1ccccc1-c1nnc(SCC#N)o1 | -4.1 | 14.3 | 1.5 | 1 | -6.8 | 1.21
O=c1[nH]c(/C=C/c2ccccc2F)nc2ccccc12 | . | . | . | . | 79.4* | .
Cc1cccc(C)c1NC(=O)c1nc(S(=O)(=O)Cc2ccccc2)ncc1Cl | . | . | . | . | 22.8 | .
COc1ccc(C(=O)c2ccc(Cl)c([N+](=O)[O-])c2)cc1 | -4.1 | 35.4 | -95.0 | 1 | -37.0 | 3.65*
Cc1ccc(-n2ncc(Br)c(Br)c2=O)cc1 | 8.0 | 20.5 | -94.5 | 0.9 | 1.1 | 0.15
CNc1ccc(/C=C2\CSc3ccccc3C2=O)cc1[N+](=O)[O-] | 55.2* | 21.2 | 37.7 | 0.4 | 22.6 | 0.77
O=C(Nc1nnc(-c2ccccc2Cl)o1)c1ccco1 | 65.9* | 29.9 | 20.4 | 0.3 | 44.7 | 1.23
COc1cc(/C=N/Nc2nc3ccccc3s2)ccc1OC(=O)c1ccccc1F | 0.3 | 14.0 | 172.8* | 1 | 4.9 | 11.6*
COc1cc(SC)ccc1C(=O)NC(C)C | 0.2 | 15.2 | 15.2 | 1 | -8.7 | .
CCOC(=O)[C@]12CCCC=C1N(Cc1cccc3ccccc13)C(=O)[C@H](CC(=O)NCCCCc1ccccc1)C2 | . | . | . | . | 10.9 | .
Cc1cccc(C)c1NC(=O)C1CCN(S(C)(=O)=O)CC1 | . | . | . | . | 50.7* | .
CCCCC(=O)N(C)c1c(CC)nc2c(OCC(=O)N(C)C)cccn12 | . | . | . | . | 6.9 | .
Cc1ccc(C(=O)O/N=C(\N)Cc2cccs2)cc1[N+](=O)[O-] | . | . | . | . | 9.6 | .
O=C(NCc1cccs1)C1C(=O)Nc2ccccc2C(=O)N1Cc1ccccc1 (centres undefined) | . | . | . | . | 3.3 | .
COc1ccc(/C=N/Nc2nc3ccccc3c(=O)n2-c2ccccc2)cc1OC | 69.3* | 26.6 | 6.3 | 0.3 | 52.6* | 0.95
SMILES | FLuc inh counter | PPC-1+TRAIL kill | APP 5'UTR act | FLuc act counter | C8 TRAIL sens | NF-kB expr up
CCCc1nc2c3ccccc3ccn2c1CC1CCCCC1 | . | . | . | . | 7.5 | .
COc1ccc(C(=O)Nc2ccc([N+](=O)[O-])cn2)c(OC)c1 | 45.2 | 17.3 | 143.2* | 0.5 | 52.9* | 4.42*
O=C(Nc1cccc2ccccc12)c1ccc([N+](=O)[O-])o1 | . | . | . | . | 21.0 | .
CCC(=O)Nc1ccc2c(c1)C(=O)c1ccccc1C2=O | 23.2 | 16.2 | 104.5 | 0.8 | 25.0 | 4.17*
CSc1ccc(/C=N/NC(=O)c2cc(O)cc(O)c2)cc1 | 73.5* | 21.5 | 50.0 | 0.3 | 46.5 | 1.85
Cc1cc(C)c(C)c(OCc2nc(-c3cccnc3)no2)c1 | -5.1 | -10.3 | -3.9 | 1.1 | 3.8 | 0.51
C(=C\c1ccccc1)/CN1CCN(C(c2ccccc2)c2nnnn2Cc2ccccc2)CC1 (centres undefined) | . | . | . | . | -3.6 | .
COc1ccc(C(=O)ON=C(C)c2nccs2)cc1 | . | . | . | . | 3.0 | .
CCCC(=O)OCCNc1cc(Sc2nccn2C)c2nonc2c1[N+](=O)[O-] | -7.1 | 13.4 | -74.8 | 1.1 | 57.1* | 0.12
N/C(=N\OC(=O)c1ccc(Cl)cc1Cl)c1cccnc1 | 92.8* | 47.1 | 131.0 | 0.1 | 61.3* | 6.31*
CCOc1cc(C2NN=C(c3ccccc3)S2)ccc1OCc1ccc(F)cc1 (centres undefined) | 32.7 | 30.4 | 97.2 | 0.7 | 27.0 | 4.46*
Cc1ccsc1/C=C1\CCC(C2CCCC2)C1=O (centres undefined) | 45.4 | 1.0 | 201.6* | 0.5 | 17.7 | 5.91*
Cc1cccc(C)c1NC(=O)C(c1ccccc1)N1CCC(c2ccccc2)CC1 (centres undefined) | . | . | . | . | -5.8 | .
CN(C)c1ccc(N=c2sc3ccccc3n2C)cc1 | 16.1 | 11.0 | 73.7 | 0.8 | 4.0 | 4.6*
COc1cccc(NC(=O)c2ccc3c(c2)OCO3)c1 | . | . | . | . | 53.2* | .
Cc1c(C(=O)OCC(C)C)[nH]c2c1C(=O)CC(c1ccco1)C2 (centres undefined) | -3.8 | 24.5 | -95.7 | 1 | 21.6 | 2.94
Cc1ccccc1-c1nnc(-c2cccc3ccccc23)o1 | . | . | . | . | 51.4* | .
CCN(C(=O)CN1C(=O)NC2(CCC(C)CC2)C1=O)C1CCCCC1 (centres undefined) | . | . | . | . | -21.5 | .
COc1ccccc1Cc1c(-c2ccco2)nc2ccc(Br)cn12 | . | . | . | . | -10.2 | .
O=c1c2c(nc3cc(-c4ccc(F)cc4)[nH]n13)CCCC2 | 67.6* | 43.4 | 167.6* | 0.3 | 53.3* | 3.36*
CC(C)(C)c1ccc(C(=O)Nc2cnccn2)cc1 | 85.8* | -15.7 | 173.4* | 0.1 | 74.8* | 6.43*
COc1ccccc1-c1ccc2c(c1)C(C)(Cc1ccc(F)c(Cl)c1)C(=O)N2 (centres undefined) | . | . | . | . | -11.4 | .
O=C(O)c1ccc(N2C(=O)CC(SC(=Nc3ccccc3)Nc3ccccc3)C2=O)cc1 (centres undefined) | -2.5 | 26.6 | -0.4 | 1 | -2.4 | 0.93
CC1(C(=O)NS(=O)(=O)C2CC2)CCCN(C(=O)Cc2ccc(F)cc2)C1 (centres undefined) | . | . | . | . | -10.9 | .
O=S1(=O)CC(O)C(O)CS1 (centres undefined) | . | . | . | . | 2.9 | .
C=CCn1c(SCc2c(C)noc2C)nc2ccccc2c1=O | -2.5 | -14.8 | -94.5 | 1 | 13.4 | 3.38*
C(=C\c1ccco1)/c1nc2ccccc2[nH]1 | 82.8* | 15.6 | 135.8* | 0.2 | 51.3* | 5.05*
COc1ccc(C(C(=O)NC(C)(C)C)n2c(=O)c(-c3ccccc3)nc3ccccc32)cc1 (centres undefined) | . | . | . | . | 3.7 | .
